Data reported in ChEMBL document CHEMBL3227988, “Synthesis and antiviral activities of arabinofuranosyl-5-ethylpyrimidine nucleosides. Selective antiherpes activity of 1-(beta-D-arabinofuranosyl)-5-ethyluracil” (J Med Chem, 1979).
≈ marks a conversion by molar mass, not a printed value. Calls of active or inactive are those of the source. No cut-off for these calls is given here.

Tests used:
Human alphaherpesvirus 2 [1] = experiment: Antiviral activity against Herpes simplex virus-2 196 infected in primary rabbit kidney cells assessed as inhibition of virus-induced cytopathogenicity at 200 ug/ml treated immediately after virus adsorption measured 2 to 3 days after virus infection; type: functional, organism-based
Human alphaherpesvirus 1 [2] = experiment: Antiviral activity against Herpes simplex virus-1 KOS infected in human skin fibroblast cells assessed as inhibition of virus-induced cytopathogenicity at 200 ug/ml treated immediately after virus adsorption measured 2 to 3 days after virus infection; type: functional, organism-based
Human alphaherpesvirus 2 [3] = experiment: Antiviral activity against Herpes simplex virus-2 LYONS infected in primary rabbit kidney cells assessed as inhibition of virus-induced cytopathogenicity at 200 ug/ml treated immediately after virus adsorption measured 2 to 3 days after virus infection; type: functional, organism-based
Human alphaherpesvirus 1 [4] = experiment: Antiviral activity against Herpes simplex virus-1 KOS infected in primary rabbit kidney cells assessed as inhibition of virus-induced cytopathogenicity at 200 ug/ml treated immediately after virus adsorption measured 2 to 3 days after virus infection; type: functional, organism-based
Human alphaherpesvirus 1 [5] = experiment: Antiviral activity against Herpes simplex virus-1 KOS infected in human skin fibroblast cells assessed as inhibition of virus-induced cytopathogenicity treated immediately after virus adsorption measured 2 to 3 days after virus infection; type: functional; details: Human alphaherpesvirus 1, KOS
[6] = Antimetabolic activity against primary rabbit kidney cells assessed as inhibition of [2-14C]dUrd incorporation into DNA after 16 hrs; type: ADME, cell-based, Oryctolagus cuniculus
How it was run: (§1)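 Compound added to primary rabbit kidney cell cultures together with the radiolabeled DNA precursor. Input per 10^? cells: [methyl-3H]dThd 0.12 μCi/0.01 nmol, [2-14C]dUrd 14 μCi/250 nmol. Incorporation measured after 16 h incubation. Value is the concentration giving 50% inhibition of precursor incorporation.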

Human alphaherpesvirus 1 [7] = experiment: Antiviral activity against Herpes simplex virus-1 KOS infected in primary rabbit kidney cells assessed as log reduction in virus yield at 100 ug/ml treated immediately after virus adsorption measured 24 to 48 hrs after virus infection; type: functional
[8] = Antiviral index, ratio of minimal toxic dose require to inhibit cellular DNA synthesis in primary rabbit kidney cells by 50% to minimal effective dose require to inhibit HSV1 KOS cytopathogenicity; type: toxicity, cell-based
How it was run: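 Ratio of two doses. Numerator: dose inhibiting cellular DNA synthesis by 50%, measured as dThd or dUrd incorporation over 16 h. Denominator: minimal dose inhibiting HSV-1 KOS cytopathogenicity. For the CPE assay, virus input was 100 CCID50 per culture and compound was added right after adsorption. CPE was scored once untreated infected controls reached full CPE, generally at 2-3 days.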

Vaccinia virus = experiment: Antiviral activity against Vaccinia virus infected in primary rabbit kidney cells assessed as growth inhibition at 100 ug/ml treated immediately after virus adsorption measured 24 to 48 hrs after virus infection; type: functional, organism-based; details: Orthopoxvirus vaccinia
[9] = Antimetabolic activity against primary rabbit kidney cells assessed as inhibition of [methyl-3H]dThd incorporation into DNA after 16 hrs; type: ADME, cell-based, Oryctolagus cuniculus; how it was run: as §1
Human alphaherpesvirus 2 [10] = experiment: Antiviral activity against Herpes simplex virus-2 LYONS infected in primary rabbit kidney cells assessed as inhibition of virus-induced cytopathogenicity treated immediately after virus adsorption measured 2 to 3 days after virus infection; type: functional; details: Human alphaherpesvirus 2, LYONS
[11] = tested on: Vesicular stomatitis virus; experiment: Antiviral activity against Vesicular stomatitis virus infected in primary rabbit kidney cells assessed as inhibition of virus-induced cytopathogenicity treated immediately after virus adsorption measured 2 to 3 days after virus infection; type: functional
Human alphaherpesvirus 1 [12] = experiment: Antiviral activity against Herpes simplex virus-1 KOS infected in primary rabbit kidney cells assessed as inhibition of virus-induced cytopathogenicity treated immediately after virus adsorption measured 2 to 3 days after virus infection; type: functional; details: Human alphaherpesvirus 1, KOS
Human alphaherpesvirus 2 [13] = experiment: Antiviral activity against Herpes simplex virus-2 196 infected in primary rabbit kidney cells assessed as inhibition of virus-induced cytopathogenicity treated immediately after virus adsorption measured 2 to 3 days after virus infection; type: functional; details: Human alphaherpesvirus 2, 196

SMILES: CCc1cn([C@H]2O[C@H](CO)[C@@H](O)[C@@H]2O)c(=O)nc1N
- inhibition (Human alphaherpesvirus 2 [1]): inactive
- inhibition (Human alphaherpesvirus 1 [2]): inactive
- inhibition (Human alphaherpesvirus 2 [3]): inactive
- inhibition (Human alphaherpesvirus 1 [4]): inactive

SMILES: CCc1cn([C@@H]2O[C@H](CO)[C@@H](O)[C@@H]2O)c(=O)[nH]c1=O
- MIC (Human alphaherpesvirus 1 [5]): 2 µg/mL (≈ 7.35 µM)
- MIC [6]: > 200 µg/mL
- log10PFU/ml (Human alphaherpesvirus 1 [7]): >3
- selectivity ratio [8]: > 100
- inhibition (Vaccinia virus): inactive
- MIC [9]: > 200 µg/mL
- MIC (Human alphaherpesvirus 2 [10]): 10 µg/mL (≈ 36.7 µM)
- MIC [11]: > 200 µg/mL
- MIC (Human alphaherpesvirus 1 [12]): 2 µg/mL (≈ 7.35 µM)
- MIC (Human alphaherpesvirus 2 [13]): 20 µg/mL (≈ 73.5 µM)

SMILES: Cc1cn([C@@H]2O[C@H](CO)[C@@H](O)[C@@H]2O)c(=O)[nH]c1=O
- MIC (Human alphaherpesvirus 1 [5]): 0.1 µg/mL (≈ 0.387 µM)
- MIC [6]: 300 µg/mL (≈ 1160 µM)
- MIC [9]: 300 µg/mL (≈ 1160 µM)
- MIC (Human alphaherpesvirus 2 [10]): 0.3 µg/mL (≈ 1.16 µM)
- MIC [11]: > 200 µg/mL
- MIC (Human alphaherpesvirus 1 [12]): 0.2 µg/mL (≈ 0.775 µM)
- MIC (Human alphaherpesvirus 2 [13]): 0.4 µg/mL (≈ 1.55 µM)

SMILES: O=c1ccn([C@@H]2O[C@H](CO)[C@@H](O)[C@@H]2O)c(=O)[nH]1 [ARAURIDINE]
- MIC (Human alphaherpesvirus 1 [5]): 20 µg/mL (≈ 81.9 µM)
- MIC [6]: > 400 µg/mL
- MIC [9]: 300 µg/mL (≈ 1230 µM)
- MIC (Human alphaherpesvirus 2 [10]): 20 µg/mL (≈ 81.9 µM)
- MIC [11]: > 200 µg/mL
- MIC (Human alphaherpesvirus 1 [12]): 20 µg/mL (≈ 81.9 µM)
- MIC (Human alphaherpesvirus 2 [13]): 20 µg/mL (≈ 81.9 µM)

SMILES: CCc1cn([C@H]2O[C@H](CO)[C@@H](O)[C@@H]2O)c(=O)[nH]c1=O
- inhibition (Human alphaherpesvirus 2 [1]): inactive
- inhibition (Human alphaherpesvirus 1 [2]): inactive
- inhibition (Human alphaherpesvirus 2 [3]): inactive
- inhibition (Human alphaherpesvirus 1 [4]): inactive

SMILES: Nc1ccn([C@@H]2O[C@H](CO)[C@@H](O)[C@@H]2O)c(=O)n1 [CYTARABINE]
- MIC (Human alphaherpesvirus 1 [5]): 0.02 µg/mL (≈ 0.0822 µM)
- MIC [6]: 0.05 µg/mL (≈ 0.206 µM)
- MIC [9]: 0.1 µg/mL (≈ 0.411 µM)
- MIC (Human alphaherpesvirus 2 [10]): 0.04 µg/mL (≈ 0.164 µM)
- MIC [11]: 4 µg/mL (≈ 16.4 µM)
- MIC (Human alphaherpesvirus 1 [12]): 0.03 µg/mL (≈ 0.123 µM)
- MIC (Human alphaherpesvirus 2 [13]): 0.03 µg/mL (≈ 0.123 µM)

SMILES: CCc1cn([C@@H]2O[C@H](CO)[C@@H](O)[C@@H]2O)c(=O)nc1N
- MIC (Human alphaherpesvirus 1 [5]): 20 µg/mL (≈ 73.7 µM)
- MIC [6]: > 200 µg/mL
- MIC [11]: > 200 µg/mL
- MIC (Human alphaherpesvirus 1 [12]): 100 µg/mL (≈ 369 µM)
